Paper PMC9293711 (Acta Pharmaceutica Sinica. B, 2022)
Like-named read-outs stand apart in the source and are kept apart here.

Key:
MCF-7/ADR cells = type: cell-based, human; conditions: after 24 h pre-incubation with non-toxic concentration of the compound
Procedure, shortened: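 Adr-resistant MCF-7/ADR cells were kept in RPMI 1640 with 10% FBS and 1000 ng/mL Adr. Cells were seeded at 5 × 10^3/well and pre-treated 24 h with the test compound at its highest non-toxic level (95% viability by 24 h CCK8 over 1.25–80 μmol/L). Adr (0–100 μmol/L) was then added for 24 h.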

P-gp [1] = molecular target: T1, P-gp (Homo sapiens, UniProt P08183); assay: biochemical; conditions: Table 2, steady-state affinity model (1:1), reference FC SMALPs-MCF-7
T1 sequence (P08183 whole entry): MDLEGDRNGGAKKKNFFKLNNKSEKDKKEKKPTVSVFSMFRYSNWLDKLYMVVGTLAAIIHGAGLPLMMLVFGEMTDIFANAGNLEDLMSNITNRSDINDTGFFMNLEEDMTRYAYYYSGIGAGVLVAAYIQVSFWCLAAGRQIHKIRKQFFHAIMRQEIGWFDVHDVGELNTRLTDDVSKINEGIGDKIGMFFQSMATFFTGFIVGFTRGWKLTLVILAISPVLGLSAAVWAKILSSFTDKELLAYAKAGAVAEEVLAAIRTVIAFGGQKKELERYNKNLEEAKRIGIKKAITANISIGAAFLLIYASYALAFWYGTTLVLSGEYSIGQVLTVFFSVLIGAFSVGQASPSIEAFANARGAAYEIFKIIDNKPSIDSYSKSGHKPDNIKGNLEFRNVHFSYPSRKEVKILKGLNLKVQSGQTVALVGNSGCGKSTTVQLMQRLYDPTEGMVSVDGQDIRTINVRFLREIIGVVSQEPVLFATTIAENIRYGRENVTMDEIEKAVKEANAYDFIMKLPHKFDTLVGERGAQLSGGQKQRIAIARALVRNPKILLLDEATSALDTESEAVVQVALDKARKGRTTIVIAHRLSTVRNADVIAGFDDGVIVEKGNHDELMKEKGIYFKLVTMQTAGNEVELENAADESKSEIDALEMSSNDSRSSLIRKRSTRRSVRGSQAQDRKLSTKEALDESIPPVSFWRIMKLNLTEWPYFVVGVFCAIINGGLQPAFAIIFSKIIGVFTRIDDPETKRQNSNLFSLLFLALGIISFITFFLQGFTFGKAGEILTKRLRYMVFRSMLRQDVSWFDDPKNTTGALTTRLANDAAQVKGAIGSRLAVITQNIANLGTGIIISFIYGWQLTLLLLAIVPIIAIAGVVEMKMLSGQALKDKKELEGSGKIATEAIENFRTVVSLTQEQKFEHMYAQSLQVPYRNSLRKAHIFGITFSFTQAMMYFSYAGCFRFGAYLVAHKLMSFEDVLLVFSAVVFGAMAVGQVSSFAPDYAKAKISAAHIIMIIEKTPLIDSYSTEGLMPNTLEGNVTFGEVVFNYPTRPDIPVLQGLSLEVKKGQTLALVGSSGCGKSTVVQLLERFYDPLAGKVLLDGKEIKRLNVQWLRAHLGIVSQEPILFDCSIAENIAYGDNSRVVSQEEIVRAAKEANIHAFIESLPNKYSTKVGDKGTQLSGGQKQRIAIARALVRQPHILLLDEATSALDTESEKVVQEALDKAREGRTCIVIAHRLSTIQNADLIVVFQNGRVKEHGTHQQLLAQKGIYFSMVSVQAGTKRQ

P-gp [2] = molecular target: T1, P-gp; conditions: SPR screening of 50 natural products, remarkable response values
P-gp [3] = molecular target: T1, P-gp; conditions: for Rmax: analyte binding capacity from steady-state fit; for Kd: Table 2, steady-state affinity model (1:1), reference FC SMALPs-MCF-7
P-gp [4] = molecular target: T1, P-gp; assay: Rh123 bidirectional transport experiment in MDCK-MDR1 cell monolayer; type: cell-based; conditions: MDCK-MDR1 cells, pre-incubation with the compound
Procedure, shortened: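 MDCK cells transfected with MDR1 were grown in DMEM with 10% FBS, streptomycin and penicillin, then used as monolayers on Transwell plates. Rh123 served as the P-gp substrate. Apparent permeability was measured in both directions, apical→basolateral and basolateral→apical, with efflux rate (ER) derived from these, for treated versus control monolayers (mean ± SD, n = 3).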

Compound	Sensitivity of MCF-7/ADR cells to Adr (MCF-7/ADR cells)	Kd (P-gp [1]) [µM]	Screening outcome: target compound binding to P-gp (P-gp [2])	Rmax (P-gp [3]) [RU]	Effect on ER of Rh123 / P-gp function (in words) (P-gp [4])	Kd (P-gp [3]) [µM]
C/C=C/C[C@@H](C)C(=O)[C@H]1C(=O)N[C@@H](C(C)C)C(=O)N(C)CC(=O)N(C)[C@@H](CC(C)C)C(=O)N[C@@H](C(C)C)C(=O)N(C)[C@@H](CC(C)C)C(=O)N[C@@H](C)C(=O)N[C@H](C)C(=O)N(C)[C@@H](CC(C)C)C(=O)N(C)[C@@H](CC(C)C)C(=O)N(C)[C@@H](C(C)C)C(=O)N1C [Valspodar, valspodar, reference compound]	significantly increased					
COc1ccc2cc1Oc1ccc(cc1)C[C@H]1c3cc(c(OC)cc3CCN1C)Oc1c(O)c(OC)cc3c1[C@H](C2)N(C)CC3 [Fangchinoline]	significantly increased	116	could bind to P-gp	24.92		
C/C=C(/C)C(=O)O[C@H]1c2c(ccc3ccc(=O)oc23)OC(C)(C)[C@H]1OC(=O)/C(C)=C\C [Praeruptorin B]	significantly increased		could bind to P-gp	3.498	significantly reduce the ER of Rh123	0.542
COc1cc(/C=C/C(=O)CC(=O)/C=C/c2ccc(O)c(OC)c2)ccc1O [Curcumin]	could not improve the sensitivity	152		270.2		
C/C=C(/C)C(=O)O[C@H]1[C@@H](OC(C)=O)c2c(ccc3ccc(=O)oc23)OC1(C)C [Praeruptorin A]			could bind to P-gp	2.618		7.17
O=c1cc(-c2ccc(O)c(O)c2)oc2cc(O)cc(O)c12 [Luteolin]		51.7	could bind to P-gp	47.21		
COc1ccc(-c2oc3c(CC=C(C)C)c(O)cc(O)c3c(=O)c2O)cc1 [Icaritin]			could bind to P-gp	13.86		2.55
COc1cccc(O)c1-c1cc(=O)c2c(O)c(OC)c(OC)c(OC)c2o1 [Neobaicalein]	significantly increased		could bind to P-gp	89.01	significantly reduce the ER of Rh123	127
COc1ccc2cc1Oc1ccc(cc1)C[C@H]1c3cc(c(OC)cc3CCN1C)Oc1c(OC)c(OC)cc3c1[C@H](C2)N(C)CC3 [Tetrandrine]	significantly increased	221	could bind to P-gp	11.24		
O=C(/C=C/c1ccc(O)cc1)c1ccc(O)cc1O [Isoliquiritigenin]	could not improve the sensitivity	255		114		
